Non-standard residues stand in square brackets, D forms with d. Residues, ends and D or L forms follow the SMILES beside them. Tyr(3-NO2) = N[C@@H](Cc1ccc(O)c([N+](=O)[O-])c1)C(=O)O; 2Abz = Nc1ccccc1C(=O)O

One assay concerns dengue virus type 4. In words: Activity of dengue virus 4 recombinant NS3 protease expressed in Escherichia coli C41(DE3) by fluorogenic assay. Summed up: (§1)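 NS2B(H)-NS3pro from inclusion bodies, Ni-chelate and gel filtration purified under 8 M urea, refolded by dialysis. Internally quenched Abz–RRRR-XXXX–nY–NH2 peptides, 1–100 µM (12 points), enzyme 150–200 nM, 50 mM Tris–HCl pH 9.0, 20% glycerol, 37 °C. Cleavage read as fluorescence, ex 320/em 420 nm. Initial rates fitted to give Km and kcat, averaged over ≥3 independent measurements.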

For a further assay, the system named is dengue virus type 2. In words: Activity of dengue virus 2 recombinant NS3 protease expressed in Escherichia coli C41(DE3) by fluorogenic assay. A digest of the protocol:
as §1

A further assay has as its system dengue virus type 1. Briefly: Activity of dengue virus 1 recombinant NS3 protease expressed in Escherichia coli C41(DE3) by fluorogenic assay. A digest of the protocol: as §1
The subject of a further assay is dengue virus type 3. In words: Activity of dengue virus 3 recombinant NS3 protease expressed in Escherichia coli C41(DE3) by fluorogenic assay. Summed up: as §1

For `C[C@H](NC(=O)CNC(=O)[C@H](C)NC(=O)[C@H](CO)NC(=O)c1ccccc1N)C(=O)N[C@@H](Cc1ccc(O)c([N+](=O)[O-])c1)C(N)=O` (H-[2Abz]SAGA[Tyr(3-NO2)]-NH2), the results for the Km in the assay on dengue virus type 4, in the assay on dengue virus type 2 and in the assay with dengue virus type 1 were 10.5 µM, 3.06 µM and 23.3 µM, respectively. Further, the kcat is 0.222 s⁻¹ in the assay with dengue virus type 4, 0.027 s⁻¹ in the assay on dengue virus type 2 and 0.227 s⁻¹ in the assay with dengue virus type 1.
With `CC(C)[C@H](NC(=O)[C@H](CC(=O)O)NC(=O)[C@H](CC(N)=O)NC(=O)c1ccccc1N)C(=O)N[C@@H](CC(=O)O)C(=O)N[C@@H](Cc1ccc(O)c([N+](=O)[O-])c1)C(N)=O` (H-[2Abz]NDVD[Tyr(3-NO2)]-NH2), the Km was determined as 85.9 µM with dengue virus type 4, 43.2 µM with dengue virus type 2 and 106 µM in the assay on dengue virus type 1. Also, the kcat in the assay with dengue virus type 4 turned out to be 0.0253 s⁻¹; in the assay on dengue virus type 2 it was 0.00167 s⁻¹; with dengue virus type 1 it was 0.006 s⁻¹.
Take `C[C@H](NC(=O)c1ccccc1N)C(=O)N1CCC[C@H]1C(=O)NCC(=O)N[C@@H](CC(=O)O)C(=O)N[C@@H](Cc1ccc(O)c([N+](=O)[O-])c1)C(N)=O` (H-[2Abz]APGD[Tyr(3-NO2)]-NH2): the Km amounted to 89 µM in the assay with dengue virus type 4 and 19.6 µM in the assay on dengue virus type 2. Further, the kcat was found to be 0.0103 s⁻¹ with dengue virus type 4 and 0.000667 s⁻¹ in the assay on dengue virus type 2.
For the compound `NC(=O)[C@H](Cc1ccc(O)c([N+](=O)[O-])c1)NC(=O)[C@H](CS)NC(=O)CNC(=O)[C@H](Cc1c[nH]c2ccccc12)NC(=O)[C@H](CO)NC(=O)c1ccccc1N` (H-[2Abz]SWGC[Tyr(3-NO2)]-NH2), in the assay with dengue virus type 4, the Km was found to be 4.79 µM and the kcat amounted to 0.0398 s⁻¹. Besides, in the assay with dengue virus type 2, the Km was 2.87 µM and the kcat is 0.0065 s⁻¹.
For the compound `NC(=O)[C@H](Cc1ccc(O)c([N+](=O)[O-])c1)NC(=O)[C@H](CC(=O)O)NC(=O)[C@H](CO)NC(=O)[C@H](Cc1c[nH]c2ccccc12)NC(=O)[C@H](Cc1cnc[nH]1)NC(=O)c1ccccc1N` (H-[2Abz]HWSD[Tyr(3-NO2)]-NH2), the Km in the assay with dengue virus type 4 came to 9.76 µM; in the assay on dengue virus type 2, 14.9 µM; in the assay on dengue virus type 1 it was 17.2 µM. Also, the kcat in the assay with dengue virus type 4 stood at 0.0108 s⁻¹; with dengue virus type 2, 0.00117 s⁻¹; in the assay on dengue virus type 1, 0.0025 s⁻¹.
For the compound `CC(C)C[C@H](NC(=O)[C@H](Cc1cnc[nH]1)NC(=O)c1ccccc1N)C(=O)N[C@H](C(=O)N[C@@H](Cc1cnc[nH]1)C(=O)N[C@@H](Cc1ccc(O)c([N+](=O)[O-])c1)C(N)=O)C(C)C` (H-[2Abz]HLVH[Tyr(3-NO2)]-NH2), the Km with dengue virus type 4 is 16.3 µM; in the assay on dengue virus type 2, 14.1 µM; in the assay on dengue virus type 1, 8.83 µM. In addition, the kcat with dengue virus type 4 is 0.018 s⁻¹; in the assay with dengue virus type 2, 0.00233 s⁻¹; in the assay on dengue virus type 1 it was 0.00617 s⁻¹.
Turning to `C[C@H](NC(=O)c1ccccc1N)C(=O)N[C@@H](Cc1cnc[nH]1)C(=O)N[C@@H](CO)C(=O)N[C@@H](CS)C(=O)N[C@@H](Cc1ccc(O)c([N+](=O)[O-])c1)C(N)=O` (H-[2Abz]AHSC[Tyr(3-NO2)]-NH2), in the assay on dengue virus type 4, the Km was 4.21 µM and the kcat was found to be 0.0305 s⁻¹. In the assay on dengue virus type 2, the Km turned out to be 5.63 µM and the turnover number (kcat) is 0.00433 s⁻¹.
As to `NC(=O)C[C@H](NC(=O)[C@H](Cc1cnc[nH]1)NC(=O)c1ccccc1N)C(=O)N[C@@H](CS)C(=O)N[C@@H](CS)C(=O)N[C@@H](Cc1ccc(O)c([N+](=O)[O-])c1)C(N)=O` (H-[2Abz]HNCC[Tyr(3-NO2)]-NH2), the Km was found to be 3.28 µM in the assay with dengue virus type 4, 10 µM in the assay with dengue virus type 3 and 8.81 µM in the assay with dengue virus type 2. Moreover, the kcat stood at 0.0157 s⁻¹ in the assay with dengue virus type 4, 0.00283 s⁻¹ with dengue virus type 3 and 0.00233 s⁻¹ in the assay with dengue virus type 2.
Consider `CC(C)[C@H](NC(=O)CNC(=O)[C@H](CO)NC(=O)c1ccccc1N)C(=O)N[C@@H](CS)C(=O)N[C@@H](Cc1ccc(O)c([N+](=O)[O-])c1)C(N)=O` (H-[2Abz]SGVC[Tyr(3-NO2)]-NH2), for which the Km in the assay with dengue virus type 4 was found to be 7.06 µM; in the assay with dengue virus type 3, 19.7 µM; with dengue virus type 2, 4.26 µM. Moreover, the kcat in the assay with dengue virus type 4 was 0.0757 s⁻¹; in the assay on dengue virus type 3 it was 0.0292 s⁻¹; with dengue virus type 2, 0.0163 s⁻¹.

Usually Km stands for the concentration of substrate that gives half-maximal velocity. The term kcat denotes the maximal rate divided by the concentration of active sites.

The values above are taken from ChEMBL document CHEMBL1152244, “Proteochemometrics analysis of substrate interactions with dengue virus NS3 proteases” (Bioorg Med Chem, 2008).
